Measured values taken from ChEMBL document CHEMBL1121813, “Dihydrochalcone sweeteners. A study of the atypical temporal phenomena” (1981).

How the values were obtained:
Type in all cases: functional
Homo sapiens [1] = species: Homo sapiens; assay: Percentage of judgments reporting an aftertaste at a concentration of 251 ppm and character thereof
Procedure, shortened: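 Trained human sensory panel; compounds tasted in aqueous solution. Before panel work, compounds had to be ≥95 weight percent pure (HPLC, proton titration, Karl Fischer) and free of mutagenicity (five Salmonella typhimurium strains, ± microsomal activation) and single oral dose mouse toxicity. Value is the percentage of judgments reporting an aftertaste, with its character recorded as sweet, bitter or bitter-sweet.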

Homo sapiens [2] = species: Homo sapiens; assay: Bitter character at a concentration of 251 ppm (mean value)
Procedure, shortened: (§1)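 Trained human panel tasted aqueous solutions. Each judge reported whether there was an aftertaste and its character (sweet, bitter or bitter-sweet). The value is the percentage of judgments reporting a bitter aftertaste.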

Homo sapiens [3] = species: Homo sapiens; assay: Experimentally determined perceived intensity of compound at a concentration of 251 ppm (mean value)
Procedure, shortened: (§2)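 Trained human sensory panel of judges tasted aqueous solutions of the compound. Samples had to be ≥95 weight % pure (HPLC, proton titration, Karl Fischer), non-mutagenic in five Salmonella typhimurium strains with and without microsomal activation, and non-toxic in a single-oral-dose mouse test. Perceived intensity (Ip) was read from time–intensity curves at 4- or 6-s intervals and averaged. Outliers at the 95% level were rejected by t-value. Values reported as mean (2Sm).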

Homo sapiens [4] = species: Homo sapiens; assay: Sour character at a concentration of 251 ppm (mean value)
Procedure, shortened: (§3)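 Trained human sensory panel (Swartz method) tasted dilute aqueous solutions of the compounds, which had to be ≥95 weight percent pure and free of mutagenicity and toxicity. Taste character is reported as the mean value with 2S_m limits. Data deviating excessively at the 95% confidence level were rejected by the t-value method.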

Homo sapiens [5] = species: Homo sapiens; assay: Intensity calculated on a molar basis relative to a 0.25 M sucrose solution at a concentration of 251 ppm (mean value)
Procedure, shortened: (§4)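 Trained human judges tasted aqueous solutions of the test compound; compounds were first required to be ≥95 weight percent pure and free of mutagenicity (five Salmonella typhimurium strains, ± microsomal activation) and of single oral dose mouse toxicity. Molar intensity I_m = perceived intensity × (0.25 M sucrose / compound molar concentration). The mean is reported with 2S_m limits; outliers were rejected at 95% confidence by t-value.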

Homo sapiens [6] = species: Homo sapiens; assay: Sweet / Bitter character at a concentration of 251 ppm (mean value); 51/49
Homo sapiens [7] = species: Homo sapiens; assay: Number of taste judgments per compound
Homo sapiens [8] = species: Homo sapiens; assay: Salty character at a concentration of 251 ppm (mean value); procedure, shortened: as §3
Homo sapiens [9] = species: Homo sapiens; assay: Other taste character at a concentration of 251 ppm (mean value); procedure, shortened: as §3
Homo sapiens [10] = species: Homo sapiens; assay: Intensity calculated on a weight basis relative to an 85500 ppm sucrose solution at a concentration of 251 ppm (mean value)
Procedure, shortened: (§5)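 Trained human panel tasted aqueous solutions of purity-checked (≥95 weight percent) compounds cleared for mutagenicity and mouse oral toxicity. Weight-basis intensity I_w = perceived intensity × (85500 ppm sucrose / compound concentration in ppm). The mean is reported with 2S_m limits; data deviating excessively at 95% confidence were rejected by the t-value method.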

Homo sapiens [11] = species: Homo sapiens; assay: Sweet character at a concentration of 251 ppm (mean value); procedure, shortened: as §3
Homo sapiens [12] = species: Homo sapiens; assay: Sour character at a concentration of 240 ppm (mean value); procedure, shortened: as §3
Homo sapiens [13] = species: Homo sapiens; assay: Percentage of judgments reporting an aftertaste at a concentration of 240 ppm and character thereof
Procedure, shortened: (§6)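 Trained judges tasted aqueous solutions of the compounds, which had to be ≥95 weight percent pure and to have passed mutagenicity and single oral dose toxicity screening. The value is the percentage of panel judgments reporting an aftertaste. Where given, its character is recorded as sweet, bitter or bitter-sweet.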

Homo sapiens [14] = species: Homo sapiens; assay: Intensity calculated on a molar basis relative to a 0.25 M sucrose solution at a concentration of 240 ppm (mean value); procedure, shortened: as §4
Homo sapiens [15] = species: Homo sapiens; assay: Experimentally determined perceived intensity of compound at a concentration of 240 ppm (mean value); procedure, shortened: as §2
Homo sapiens [16] = species: Homo sapiens; assay: Other taste character at a concentration of 240 ppm (mean value); procedure, shortened: as §3
Homo sapiens [17] = species: Homo sapiens; assay: Sweet / Bitter character at a concentration of 240 ppm (mean value); 0/100
Homo sapiens [18] = species: Homo sapiens; assay: Salty character at a concentration of 240 ppm (mean value); procedure, shortened: as §3
Homo sapiens [19] = species: Homo sapiens; assay: Sweet character at a concentration of 240 ppm (mean value); procedure, shortened: as §3
Homo sapiens [20] = species: Homo sapiens; assay: Intensity calculated on a weight basis relative to an 85500 ppm sucrose solution at a concentration of 240 ppm (mean value); procedure, shortened: as §5
Homo sapiens [21] = species: Homo sapiens; assay: Bitter character at a concentration of 240 ppm (mean value); procedure, shortened: as §1
Homo sapiens [22] = species: Homo sapiens; assay: Percentage of judgments reporting an aftertaste at a concentration of 1000 ppm; procedure, shortened: as §6
Homo sapiens [23] = species: Homo sapiens; assay: Experimentally determined perceived intensity of compound at a concentration of 1000 ppm (mean value); procedure, shortened: as §2
Homo sapiens [24] = species: Homo sapiens; assay: Other taste character at a concentration of 246 ppm (mean value); procedure, shortened: as §3
Homo sapiens [25] = species: Homo sapiens; assay: Percentage of judgments reporting an aftertaste at a concentration of 246 ppm and character thereof; procedure, shortened: as §6
Homo sapiens [26] = species: Homo sapiens; assay: Sweet character at a concentration of 246 ppm (mean value)
Homo sapiens [27] = species: Homo sapiens; assay: Experimentally determined perceived intensity of compound at a concentration of 246 ppm (mean value); procedure, shortened: as §2
Homo sapiens [28] = species: Homo sapiens; assay: Sour character at a concentration of 246 ppm (mean value)
Homo sapiens [29] = species: Homo sapiens; assay: Bitter character at a concentration of 246 ppm (mean value); procedure, shortened: as §1
Homo sapiens [30] = species: Homo sapiens; assay: Intensity calculated on a weight basis relative to an 85500 ppm sucrose solution at a concentration of 246 ppm (mean value); procedure, shortened: as §5
Homo sapiens [31] = species: Homo sapiens; assay: Intensity calculated on a molar basis relative to a 0.25 M sucrose solution at a concentration of 246 ppm (mean value); procedure, shortened: as §4
Homo sapiens [32] = species: Homo sapiens; assay: Sweet / Bitter character at a concentration of 246 ppm (mean value); 44/56
Homo sapiens [33] = species: Homo sapiens; assay: Salty character at a concentration of 246 ppm (mean value)
Homo sapiens [34] = species: Homo sapiens; assay: Bitter character at a concentration of 250 ppm (mean value); procedure, shortened: as §1
Homo sapiens [35] = species: Homo sapiens; assay: Other taste character at a concentration of 250 ppm (mean value); procedure, shortened: as §3
Homo sapiens [36] = species: Homo sapiens; assay: Intensity calculated on a molar basis relative to a 0.25 M sucrose solution at a concentration of 250 ppm (mean value); procedure, shortened: as §4
Homo sapiens [37] = species: Homo sapiens; assay: Salty character at a concentration of 250 ppm (mean value); procedure, shortened: as §3
Homo sapiens [38] = species: Homo sapiens; assay: Sour character at a concentration of 250 ppm (mean value); procedure, shortened: as §3
Homo sapiens [39] = species: Homo sapiens; assay: Sweet / Bitter character at a concentration of 250 ppm (mean value); 14/86
Homo sapiens [40] = species: Homo sapiens; assay: Percentage of judgments reporting an aftertaste at a concentration of 250 ppm and character thereof; procedure, shortened: as §6
Homo sapiens [41] = species: Homo sapiens; assay: Experimentally determined perceived intensity of compound at a concentration of 250 ppm (mean value); procedure, shortened: as §2
Homo sapiens [42] = species: Homo sapiens; assay: Sweet character at a concentration of 250 ppm (mean value); procedure, shortened: as §3
Homo sapiens [43] = species: Homo sapiens; assay: Intensity calculated on a weight basis relative to an 85500 ppm sucrose solution at a concentration of 250 ppm (mean value); procedure, shortened: as §5

CCCOc1ccc(CCC(=O)c2c(O)cc(OCC(=O)[O-])cc2O)cc1O.[Na+]
Judgments (Homo sapiens [1]): 100
Taste character (Homo sapiens [2]): 38
IP (Homo sapiens [3]): 0.72
Taste character (Homo sapiens [4]): 0
IM (Homo sapiens [5]): 300
Taste character (Homo sapiens [6]): 51
Judgments (Homo sapiens [7]): 12
Taste character (Homo sapiens [8]): 0
Taste character (Homo sapiens [9]): 23
IW (Homo sapiens [10]): 240
Taste character (Homo sapiens [11]): 39

COc1ccc(CCCc2c(O)cc(OCC(=O)[O-])cc2O)cc1O.[Na+]
Taste character (Homo sapiens [12]): 0
Judgments (Homo sapiens [13]): 0
IM (Homo sapiens [14]): 4
IP (Homo sapiens [15]): 0.01
Taste character (Homo sapiens [16]): 0
Taste character (Homo sapiens [17]): 0
Taste character (Homo sapiens [18]): 0
Taste character (Homo sapiens [19]): 0
IW (Homo sapiens [20]): 4
Judgments (Homo sapiens [7]): 12
Taste character (Homo sapiens [21]): 100

COc1ccc(CCC(=O)OC2C[C@](O)(C(=O)O)C[C@@H](O)[C@H]2O)cc1O (some centres not stated)
Judgments (Homo sapiens [22]): 0
IP (Homo sapiens [23]): 0
Judgments (Homo sapiens [7]): 1

O=C([O-])COc1cc(O)c(C(=O)CCc2cccc(O)c2)c(O)c1.[Na+]
Taste character (Homo sapiens [24]): 13
Judgments (Homo sapiens [25]): 62
Taste character (Homo sapiens [26]): 38
Judgments (Homo sapiens [7]): 12
IP (Homo sapiens [27]): 0.22
Taste character (Homo sapiens [28]): 0
Taste character (Homo sapiens [29]): 49
IW (Homo sapiens [30]): 76
IM (Homo sapiens [31]): 79
Taste character (Homo sapiens [32]): 44
Taste character (Homo sapiens [33]): 0

O=C([O-])COc1cc(O)c(C(=O)CCc2ccc(Cl)c(O)c2)c(O)c1.[Na+]
Taste character (Homo sapiens [34]): 70
Taste character (Homo sapiens [35]): 19
IM (Homo sapiens [36]): 31
Taste character (Homo sapiens [37]): 0
Taste character (Homo sapiens [38]): 0
Taste character (Homo sapiens [39]): 14
Judgments (Homo sapiens [40]): 0
IP (Homo sapiens [41]): 0.28
Judgments (Homo sapiens [7]): 12
Taste character (Homo sapiens [42]): 11
IW (Homo sapiens [43]): 27
